Screening results deposited in PubChem by Broad Institute.
T cruzi growth-1 – T. cruzi intracellular proliferation inhibitors, primary screen, cell-based, beta-gal Tulahuen parasites, NIH3T3 host, luminescence; T. cruzi beta-gal in NIH3T3, GalScreen luminescence, 90 h; inhibition, % at 8.34 µM; 5.9% of 77,000 active;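 active = mean inhibition above about 93%, with at least 55% of replicates each passing it, limit read from the data, passing the limit was not always enough; inconclusive = only one of those two conditions holds; inactive = neither condition holds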
KDM4C inh – inhibitors of GASC-1 (KDM4C) histone demethylase, primary screen, biochemical, single concentration HTS; 0.15% of 96,000 active; Lysine-specific demethylase 4C (Homo sapiens), Q9H3R0; GST-KDM4C 2-372, H3K9me3 peptide, LANCE TR-FRET; inhibition, % at 12.5 µM; AID 720574, 2013;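 active = mean replicate inhibition above about 25%, with at least 55% of replicates also reaching it, limit read from the data, passing the limit was not always enough; inconclusive = only one of those two conditions met; inactive = neither condition met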
Target sequence (Q9H3R0 2-372 limits assumed): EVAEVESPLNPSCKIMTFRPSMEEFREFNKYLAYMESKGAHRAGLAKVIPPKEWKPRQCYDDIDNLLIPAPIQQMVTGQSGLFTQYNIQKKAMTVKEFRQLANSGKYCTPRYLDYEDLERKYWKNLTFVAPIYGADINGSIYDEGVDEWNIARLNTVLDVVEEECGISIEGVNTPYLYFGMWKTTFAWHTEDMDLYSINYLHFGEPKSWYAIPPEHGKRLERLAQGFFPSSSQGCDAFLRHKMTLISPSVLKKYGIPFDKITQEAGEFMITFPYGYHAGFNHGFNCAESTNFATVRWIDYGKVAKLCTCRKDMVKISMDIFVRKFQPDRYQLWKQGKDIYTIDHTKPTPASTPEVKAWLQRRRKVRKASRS
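Compound: one test concentration per compound; Material: GST-GASC-1 enzyme fragment 2-372; Amount: GASC-1 enzyme at 10 nM final in reaction; Also added: H3K9me3 peptide substrate, Fe(II), 2-oxoglutarate; Technique: LANCE TR-FRET; Times: 30 min demethylation and 1 h detection at room temperature.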
IDH1 R132H inh – inhibitors of IDH1 R132H reductase, primary screen, biochemical, plate reader, single point. 0.18% of 70,000 active. inhibition, % at 10 µM. diaphorase/resazurin fluorescence, 60 min. Isocitrate dehydrogenase [NADP] cytoplasmic (Homo sapiens), O75874; in the data active = inhibition above about 34%; inconclusive = no clear call, values can overlap the other calls; inactive = below about 11%
Pf Dd2 growth – P. falciparum Dd2 growth inhibitors, primary screen, SYBR Green fluorescence, single dose replicates | 72 h; active compounds read low | activity change, % at 10 µM | 2.3% of 94,000 active | AID 1159554, 2015; in the data active = activity change below about -80%; inconclusive = no clear call, values can overlap the other calls
T cruzi growth-2 – T. cruzi intracellular proliferation inhibitors, confirmation, cell-based, NIH3T3 host, beta-gal parasite, luminescence, cherry-pick; shares compounds with T cruzi growth-1; 72% of 5,600 active; T. cruzi beta-gal in NIH3T3, GalScreen luminescence, 90 h; inhibition, % at 8.35 µM;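 active = mean replicate inhibition above about 95% and at least 55% of replicates individually reaching it, limit read from the data; inconclusive = only one of the two criteria is met; inactive = neither criterion is met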
T cruzi growth-3 – inhibitors of intracellular T. cruzi replication, confirmation, NIH3T3 host cells, beta-gal parasites, cherry-pick, set 2. shares compounds with T cruzi growth-1. T. cruzi beta-gal in NIH3T3, GalScreen luminescence, 90 h. inhibition, % at 2.09 µM. 21% of 5,600 active. AID 651740, 2012;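 active = mean inhibition above about 95%, with at least 55% of replicates also reaching it, limit read from the data; inconclusive = meets just one of the two conditions; inactive = meets neither condition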
3T3 cytotox – cytotoxicity in mouse NIH/3T3 fibroblasts, confirmation, cytotoxicity control for T. cruzi proliferation inhibitor project, cell-based, cherry-pick, single point | 14% of 5,600 active | NIH/3T3 viability, CellTiter-Glo ATP luminescence, 90 h | cytotoxicity (signal decrease), % at 8.35 µM | shares compounds with T cruzi growth-1;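 active = mean signal decrease across replicates above about 35% based on untreated-well scatter, with enough replicates individually passing, limit read from the data; inconclusive = no rule stated though some were filed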
3T3 cytotox 2 – NIH/3T3 fibroblast cytotoxicity, confirmation, cytotoxicity control, cell-based, cherry-pick, single point, set 2 | NIH/3T3 viability, CellTiter-Glo ATP luminescence, 90 h | 56% of 5,600 active | shares compounds with T cruzi growth-1 | inhibition, % at 24.9 µM;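 active = mean loss of cell viability signal at or above a set limit, and enough replicates individually reaching it; inconclusive = meets only the mean limit or only the replicate share; inactive = meets neither condition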
Numbers stand for hits. Most compounds without a hit are left out; they make up all but 5.8% or so of the library.

For COc1ccc(CN(C)C[C@@H]2OCCCC[C@H](C)Oc3ccc(NC(=O)Nc4ccc5c(c4)OCO5)cc3C(=O)N([C@H](C)CO)C[C@H]2C)cc1 the results were T cruzi growth-1 inactive, KDM4C inh inactive, IDH1 R132H inh inactive and Pf Dd2 growth inactive.
C[C@H](CO)N1C[C@H](C)[C@H](CN(C)Cc2ccccc2)OCCCC[C@H](C)Oc2ccc(NS(C)(=O)=O)cc2C1=O was read as T cruzi growth-1 inactive, KDM4C inh inactive, IDH1 R132H inh inactive and Pf Dd2 growth inactive.
C[C@@H]1CN([C@@H](C)CO)S(=O)(=O)c2ccc(-c3ccccc3F)cc2O[C@H]1CN(C)Cc1cccnc1 was read as T cruzi growth-1 101, KDM4C inh inactive, IDH1 R132H inh inactive, Pf Dd2 growth inactive, T cruzi growth-2 101, T cruzi growth-3 97, 3T3 cytotox 56 and 3T3 cytotox 2 95.
Screening O=C(C[C@@H]1CC[C@@H]2[C@H](COC[C@@H](O)CN2Cc2ccc(Oc3ccccc3)cc2)O1)N1CCc2ccccc2C1 returned T cruzi growth-1 inactive, KDM4C inh inactive and Pf Dd2 growth inactive.
For Cc1ccc(S(=O)(=O)Nc2cccc3c2O[C@H](CN(C)Cc2ccc(Cl)c(Cl)c2)[C@H](C)CN([C@H](C)CO)C3=O)cc1 the results were T cruzi growth-1 inactive, KDM4C inh inactive, IDH1 R132H inh inactive and Pf Dd2 growth inactive.
Screening C[C@H](CO)N1C[C@H](C)[C@@H](CN(C)Cc2ccc(Oc3ccccc3)cc2)Oc2ccc(NC(=O)Nc3ccccc3)cc2C1=O returned T cruzi growth-1 inactive, KDM4C inh inactive and Pf Dd2 growth inactive.
`CC(C)C#Cc1ccc2c(c1)O[C@@H](CN(C)C(=O)C1CCCCC1)[C@@H](C)CN([C@@H](C)CO)S2(=O)=O` gave T cruzi growth-1 inconclusive, KDM4C inh inactive, Pf Dd2 growth inactive, T cruzi growth-2 102, T cruzi growth-3 inactive, 3T3 cytotox inactive and 3T3 cytotox 2 107.
C[C@H](CO)N1C[C@H](C)[C@H](CN(C)Cc2ccc(Cl)c(Cl)c2)Oc2ccc(NC(=O)Nc3ccc(C(F)(F)F)cc3)cc2C1=O was read as T cruzi growth-1 103, KDM4C inh inactive, IDH1 R132H inh inactive, Pf Dd2 growth inactive, T cruzi growth-2 98, T cruzi growth-3 109, 3T3 cytotox inactive and 3T3 cytotox 2 108.
`C[C@H](CO)N1C[C@H](C)[C@H](CN(C)C(=O)Nc2ccc(C(F)(F)F)cc2)Oc2c(NC(=O)c3nc4ccccc4s3)cccc2C1=O` gave T cruzi growth-1 inconclusive, KDM4C inh inactive, Pf Dd2 growth inactive, T cruzi growth-2 103, T cruzi growth-3 inactive, 3T3 cytotox 45 and 3T3 cytotox 2 80.
`CCN(CC(=O)Nc1ccc(F)cc1F)S(=O)(=O)c1ccc2ccccc2c1` gave IDH1 R132H inh inactive.
Screening O=C(C1CCOCC1)N1C[C@@H]2[C@H](c3ccccc31)[C@H](CO)N2C(=O)Cc1ccccc1 returned T cruzi growth-1 inactive, KDM4C inh inactive and Pf Dd2 growth inactive.
For CCC(=O)N1CC2(C1)CN(S(=O)(=O)c1ccccc1)[C@H](CO)c1[nH]c3cc(OC)ccc3c12 the results were KDM4C inh inactive and Pf Dd2 growth inactive.
For COc1ccc(S(=O)(=O)Nc2ccc3c(c2)C(=O)N([C@H](C)CO)C[C@@H](C)[C@@H](CN(C)S(=O)(=O)c2ccc(Cl)cc2)O3)cc1 the results were KDM4C inh inactive and IDH1 R132H inh inactive.
C[C@@H]1CCCCO[C@H](CN(C)Cc2ccc(C(F)(F)F)cc2)[C@H](C)CN([C@@H](C)CO)C(=O)c2cc(NC(=O)Nc3ccccc3)ccc2O1 was read as T cruzi growth-1 inactive, KDM4C inh inactive and Pf Dd2 growth inactive.
COc1ccc(S(=O)(=O)Nc2cccc3c2O[C@@H](CN(C)Cc2ccc(C(=O)O)cc2)[C@@H](C)CN([C@H](C)CO)C3=O)cc1 was read as T cruzi growth-1 101, KDM4C inh inactive, IDH1 R132H inh inactive, Pf Dd2 growth inactive, T cruzi growth-2 inactive, T cruzi growth-3 inactive, 3T3 cytotox inactive and 3T3 cytotox 2 inactive.
Screening COc1ccc2c3c([nH]c2c1)[C@H](CO)N(Cc1ccccc1)CC31CN(C(=O)Cc2ccccc2)C1 returned Pf Dd2 growth inactive.
C[C@@H](NC(=O)C[C@H]1C[C@H]2c3cc(NC(=O)C4CCC4)ccc3O[C@H]2[C@H](CO)O1)c1ccccc1 was read as T cruzi growth-1 inactive, KDM4C inh inactive, IDH1 R132H inh inactive and Pf Dd2 growth inactive.
COc1cccc(C(=O)Nc2ccc3c(c2)C(=O)N(C)C[C@@H](OC)[C@H](C)CN(CCc2ccccc2)[C@H](C)CO3)c1 was read as T cruzi growth-1 100, KDM4C inh inactive, IDH1 R132H inh inactive, Pf Dd2 growth inconclusive, T cruzi growth-2 104, T cruzi growth-3 inactive, 3T3 cytotox inactive and 3T3 cytotox 2 inactive.
`CC(C)NC(=O)Nc1ccc2c(c1)C(=O)N([C@@H](C)CO)C[C@H](C)[C@H](CN(C)C(=O)Nc1ccc3c(c1)OCO3)O2` gave T cruzi growth-1 inactive, KDM4C inh inactive, IDH1 R132H inh inactive and Pf Dd2 growth inactive.
COc1ccc(CN(C)C[C@H]2OCCCC[C@H](C)Oc3ccc(NC(=O)Nc4ccc5c(c4)OCO5)cc3C(=O)N([C@@H](C)CO)C[C@@H]2C)cc1 was read as T cruzi growth-1 106, KDM4C inh inactive, IDH1 R132H inh inactive, Pf Dd2 growth inactive, T cruzi growth-2 101, T cruzi growth-3 inactive, 3T3 cytotox inactive and 3T3 cytotox 2 104.
`C[C@H]1CN([C@@H](C)CO)S(=O)(=O)c2ccc(-c3cccc(C#N)c3)cc2O[C@@H]1CN(C)C(=O)Nc1ccccc1F` gave T cruzi growth-1 inconclusive, KDM4C inh inactive, IDH1 R132H inh inactive, Pf Dd2 growth inactive, T cruzi growth-2 inactive, T cruzi growth-3 inactive, 3T3 cytotox inactive and 3T3 cytotox 2 61.
